Data set [1] can be described thus: Oral bioavailability in mouse. It counts as ADME, organism-based. As to conditions: in vivo.
Data set [2] addresses Somatostatin receptor type 1 (Homo sapiens, UniProt P30872). Put plainly: Antagonist activity at human SSTR1 expressed in CHO-K1 cell membranes. It is filed as functional, cell-based. The essentials: (§1)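 Counter-screen by filtration membrane binding: competitive displacement of radiolabeled SST-28 from cell membranes expressing human SSTR1, SSTR2, SSTR3 or SSTR4. The IC50 is the mean of at least duplicate experiments within a maximal threefold range.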

Data set [3] concerns Mus musculus. Put plainly: Antidiabetic activity in HFD fed C57BL/6N mouse assessed as decrease in blood glucose AUC at 30 mg/kg administered as single oral dose pretreated for 60 mins followed by glucose challenge measured after 120 mins by OGTT. Details: scale not given: the % may be the effect or the level left. It is filed as functional. The essentials: (§2)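 Male C57BL/6 mice were fed HFD (D12492) for 21 days, n=3. Compound was given orally 1 h before an oral glucose load, and blood glucose was followed over 0-120 min. Read-out is the decrease in glucose AUC versus vehicle.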

Data set [4] deals with T1, Somatostatin receptor type 5 (Homo sapiens, UniProt P35346). In words: Displacement of (3-125I-Tyr11)-SRIF-28 from human SSTR5 expressed in CHO-K1 cell membranes by filtration binding assay.
T1 sequence (P35346 whole entry): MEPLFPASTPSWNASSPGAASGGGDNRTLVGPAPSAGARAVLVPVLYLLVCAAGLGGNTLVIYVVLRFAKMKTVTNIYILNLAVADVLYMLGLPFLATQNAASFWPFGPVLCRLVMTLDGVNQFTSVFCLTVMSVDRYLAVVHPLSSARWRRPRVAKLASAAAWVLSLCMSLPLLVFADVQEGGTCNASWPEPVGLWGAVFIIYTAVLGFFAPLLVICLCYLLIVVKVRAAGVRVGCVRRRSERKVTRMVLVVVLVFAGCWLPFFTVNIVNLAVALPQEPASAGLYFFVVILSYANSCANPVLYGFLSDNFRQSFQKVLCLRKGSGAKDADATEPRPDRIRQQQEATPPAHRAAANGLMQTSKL
Data set [5] in a line: Half life in mouse. It is filed as ADME, organism-based. As to conditions: in vivo.
Data set [6] deals with T1, Somatostatin receptor type 5. In words: Antagonist activity at human SSTR5 expressed in CHO-K1 cell membranes assessed as reduction in SST-28-induced inhibition of forskolin-stimulated cAMP accumulation by LANCE assay. It counts as functional, cell-based.
The target in data set [7] is Voltage-gated inwardly rectifying potassium channel KCNH2 (Homo sapiens, UniProt Q12809). Put plainly: Inhibition of MK-499 binding to human ERG.
Voltage-gated inwardly rectifying potassium channel KCNH2, sequence (Q12809 whole entry): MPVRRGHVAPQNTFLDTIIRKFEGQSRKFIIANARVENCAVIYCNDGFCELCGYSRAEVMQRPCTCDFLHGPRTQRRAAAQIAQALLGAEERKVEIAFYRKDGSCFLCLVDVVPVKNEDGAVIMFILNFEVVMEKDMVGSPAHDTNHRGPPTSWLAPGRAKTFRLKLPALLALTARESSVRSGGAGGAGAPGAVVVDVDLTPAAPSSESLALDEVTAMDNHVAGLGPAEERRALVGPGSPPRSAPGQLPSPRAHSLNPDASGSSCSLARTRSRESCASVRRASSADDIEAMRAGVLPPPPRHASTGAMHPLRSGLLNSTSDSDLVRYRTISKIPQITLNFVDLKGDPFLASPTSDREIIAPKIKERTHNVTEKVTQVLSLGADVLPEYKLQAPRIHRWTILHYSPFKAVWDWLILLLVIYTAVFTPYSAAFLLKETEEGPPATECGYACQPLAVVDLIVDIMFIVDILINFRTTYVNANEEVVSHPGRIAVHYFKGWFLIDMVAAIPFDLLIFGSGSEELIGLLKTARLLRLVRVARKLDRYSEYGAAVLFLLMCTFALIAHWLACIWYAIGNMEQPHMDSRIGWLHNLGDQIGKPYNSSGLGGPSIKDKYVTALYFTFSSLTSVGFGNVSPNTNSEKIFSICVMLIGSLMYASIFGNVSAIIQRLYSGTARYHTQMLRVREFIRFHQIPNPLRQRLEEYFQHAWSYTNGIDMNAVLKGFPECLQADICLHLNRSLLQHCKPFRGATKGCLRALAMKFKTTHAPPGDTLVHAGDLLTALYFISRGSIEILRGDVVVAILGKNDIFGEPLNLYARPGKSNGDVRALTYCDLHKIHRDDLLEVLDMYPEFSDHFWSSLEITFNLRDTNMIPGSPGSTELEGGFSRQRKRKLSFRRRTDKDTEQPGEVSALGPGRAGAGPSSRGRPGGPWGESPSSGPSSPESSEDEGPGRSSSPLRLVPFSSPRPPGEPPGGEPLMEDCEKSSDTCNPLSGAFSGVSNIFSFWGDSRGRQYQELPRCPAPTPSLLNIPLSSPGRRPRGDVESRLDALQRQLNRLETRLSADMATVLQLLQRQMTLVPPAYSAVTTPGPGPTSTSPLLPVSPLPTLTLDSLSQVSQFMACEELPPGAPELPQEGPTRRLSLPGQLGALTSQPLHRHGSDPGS
In data set [8] the target is T2, Somatostatin receptor type 5 (Mus musculus, UniProt O08858).
T2 sequence (O08858 whole entry): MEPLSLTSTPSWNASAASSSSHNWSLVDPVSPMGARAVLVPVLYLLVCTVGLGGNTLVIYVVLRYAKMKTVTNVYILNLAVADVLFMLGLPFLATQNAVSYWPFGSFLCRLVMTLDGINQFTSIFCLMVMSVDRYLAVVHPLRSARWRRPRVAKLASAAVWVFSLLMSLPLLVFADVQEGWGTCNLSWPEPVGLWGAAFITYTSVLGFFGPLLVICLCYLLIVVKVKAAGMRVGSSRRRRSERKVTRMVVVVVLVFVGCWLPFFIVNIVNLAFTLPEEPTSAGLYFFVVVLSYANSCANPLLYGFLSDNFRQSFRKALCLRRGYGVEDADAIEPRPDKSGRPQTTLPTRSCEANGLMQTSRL
Put plainly: Displacement of (3-125I-Tyr11)-SRIF-28 from mouse SSTR5 expressed in CHO-K1 cell membranes by filtration binding assay.

The subject of data set [9] is Mus musculus. In words: Drug uptake in mouse whole blood at 30 mg/kg, po measured at […].
The target of data set [10] is T2, Somatostatin receptor type 5. In words: Antagonist activity at mouse SSTR5 expressed in CHO-K1 cell membranes assessed as reduction in SST-28-induced inhibition of forskolin-stimulated cAMP accumulation by LANCE assay. It counts as functional, cell-based. In general terms: Changes in cAMP serve as a functional read-out for many G protein-coupled receptors.
Data set [11] addresses Somatostatin receptor type 3 (Homo sapiens, UniProt P32745). Put plainly: Antagonist activity at human SSTR3 expressed in CHO-K1 cell membranes. It counts as functional, cell-based. The essentials:
as §1

The subject of data set [12] is Mus musculus. Put plainly: Antidiabetic activity in HFD fed C57BL/6N mouse assessed as decrease in blood glucose AUC at 10 mg/kg administered as single oral dose pretreated for 60 mins followed by glucose challenge measured after 120 mins by OGTT. It counts as functional. Also noted: scale not given: the % may be the effect or the level left. The procedure, abridged: as §2

Consider 9 molecules from ChEMBL document CHEMBL4266056, “Discovery and Pharmacology of a Novel Somatostatin Subtype 5 (SSTR5) Antagonist: Synergy with DPP-4 Inhibition” (ACS Med Chem Lett, 2018).

Somatostatin receptor type 1, sequence (P30872 whole entry): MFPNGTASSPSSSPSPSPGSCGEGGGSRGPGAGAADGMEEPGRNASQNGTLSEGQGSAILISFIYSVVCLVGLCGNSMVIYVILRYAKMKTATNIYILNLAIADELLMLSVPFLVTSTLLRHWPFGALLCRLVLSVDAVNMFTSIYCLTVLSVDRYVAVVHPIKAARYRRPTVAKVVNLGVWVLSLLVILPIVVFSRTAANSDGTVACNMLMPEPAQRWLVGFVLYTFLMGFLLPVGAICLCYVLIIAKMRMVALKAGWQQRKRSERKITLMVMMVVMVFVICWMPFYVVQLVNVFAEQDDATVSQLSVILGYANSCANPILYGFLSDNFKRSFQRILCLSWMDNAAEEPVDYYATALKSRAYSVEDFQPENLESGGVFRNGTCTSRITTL
Somatostatin receptor type 3, sequence (P32745 whole entry): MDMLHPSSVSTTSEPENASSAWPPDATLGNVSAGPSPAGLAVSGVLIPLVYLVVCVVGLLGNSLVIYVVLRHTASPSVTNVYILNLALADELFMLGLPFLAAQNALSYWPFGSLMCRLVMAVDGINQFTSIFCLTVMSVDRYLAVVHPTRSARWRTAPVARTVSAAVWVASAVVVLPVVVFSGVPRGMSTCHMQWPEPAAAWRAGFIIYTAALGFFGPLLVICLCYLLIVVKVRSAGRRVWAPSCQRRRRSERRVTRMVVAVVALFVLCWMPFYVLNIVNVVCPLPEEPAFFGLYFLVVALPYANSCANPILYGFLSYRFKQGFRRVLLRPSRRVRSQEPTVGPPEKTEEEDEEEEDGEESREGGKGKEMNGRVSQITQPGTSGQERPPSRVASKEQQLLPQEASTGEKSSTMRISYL

What is called bioavailability is dose-corrected exposure relative to a reference, in per cent. A word on the IC50: it is the concentration needed to halve the response being measured. The term half-life denotes the time needed for the level to fall by half in the phase considered. With `CCOc1cc(CN2CC[C@H]3C(Nc4nc5ccc(C(=O)O)cc5o4)CC[C@H]32)cc(OCC)c1-c1ccc(F)cc1` (relative stereo), the bioavailability in data set [1] came out at 48%. Also, the half-inhibitory concentration (IC50) worked out at 6 µM in [2]; 0.0025 µM in data set [4]; 0.0045 µM in data set [6]; 15 µM in [7]; 0.016 µM in data set [8]; 0.0061 µM in [10]. For the same molecule, the Activity in data set [3] is 56%. Moreover, the half-life in [5] was 1.7 h. Moreover, in data set [9], the concentration at […] worked out at 0.76 µM.
As to `CCOc1cc(CN2CCC3(CC2)NC(=O)NC3=O)cc(OCC)c1-c1ccc(F)cc1`, in data set [3], the Activity was found to be 54%. Also, the 50% inhibitory concentration (IC50) stood at 0.083 µM in data set [4]; 0.11 µM in data set [6]; 25 µM in data set [7]; 0.032 µM in data set [8]; 0.0074 µM in data set [10]. For the same molecule, in data set [9], the concentration at […] came out at 0.46 µM.
As to `CCOc1cc(CN2CCC(Oc3nccc(Cl)n3)CC2)cc(OCC)c1-c1ccc(F)cc1`, the IC50 in data set [4] was found to be 0.021 µM; in data set [6], 0.073 µM; in [8] it was 0.013 µM.
For `CCOc1cc(CN2CCC(C3CCN(S(=O)(=O)c4ccccc4)CC3)CC2)cc(OCC)c1-c1ccc(F)cc1`, in data set [1], the bioavailability came to 13%. Also, the Activity in [3] stood at 60%. The IC50 in [4] was 0.0007 µM; in data set [6] it was 0.0086 µM; in data set [7] it was 0.22 µM; in data set [8], 0.0008 µM; in data set [10] it was 0.028 µM. In data set [9], this molecule displayed a concentration at […] of 0.092 µM.
As to `CCOc1cc(CN2CCC(c3ncc(-c4ccc(F)cc4)[nH]3)CC2)cc(OCC)c1-c1ccc(F)cc1`, the IC50 in [11] amounted to 0.119 µM; in data set [4] it was 0.0076 µM; in data set [6], 0.247 µM; in data set [7], 0.26 µM; in data set [8], 0.0027 µM; in data set [10], 0.098 µM.
Turning to `CCOc1cc(CN2CCC(COc3cccc4cccnc34)CC2)cc(OCC)c1-c1ccc(F)cc1`, the concentration for half-maximal inhibition (IC50) in data set [4] turned out to be 0.0029 µM; in data set [6] it was 0.0678 µM; in data set [7], 0.21 µM; in data set [8], 0.0006 µM; in data set [10], 0.0071 µM.
As to `CCOc1cc(CN2CCC(NC(=O)c3cncc(C)c3)CC2)cc(OCC)c1-c1ccc(F)cc1`, the concentration for half-maximal inhibition (IC50) was less than 0.3 µM in [2]; 0.0013 µM in data set [4]; 0.0031 µM in data set [6]; 1.69 µM in [7]; 0.001 µM in data set [8]; 0.0027 µM in data set [10]. In addition, the Activity in data set [12] was 87%.
Consider `CCOc1cc(CN2CCC3(CC2)CCN(S(=O)(=O)c2cccnc2)CC3)cc(OCC)c1-c1ccc(F)cc1`, for which the concentration for half-maximal inhibition (IC50) is 0.013 µM in data set [4], 0.026 µM in data set [6] and 0.21 µM in data set [7].
Consider `CCOc1cc(CN2CCC3(CC2)CC(Cc2ccc(F)cc2)C(=O)O3)cc(OCC)c1-c1ccc(F)cc1` (racemic), for which the half-maximal inhibitory concentration (IC50) in [4] amounted to 0.0016 µM; in [6], 0.067 µM; in [8], 0.0025 µM.
